Reference: ChEMBL document CHEMBL1153939, “Novel antagonists of serotonin-4 receptors: synthesis and biological evaluation of pyrrolothienopyrazines” (Bioorg Med Chem, 2009)

What was measured:
Mus musculus [1] = test: Acute toxicity in NMRI mouse assessed as behavioral changes at 5 mg/kg, ip by CNS activity test; assay type: organism-based, Central nervous system; design: dose 5 mg/kg, route intraperitoneal; settings: in vivo
Outline: (§1)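 Male NMRI mice (20–24 g) given ip drug in saline (10 mL/kg), groups of 4. Behavioural and neurological changes scored against controls by a standardized observation technique at 30 min, 3 h and 24 h post-dose. Approximate LD50 derived from deaths counted at 24 h.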

[2] = biological target: 5-hydroxytryptamine receptor 4 (Cavia porcellus) (UniProt O70528); test: Displacement of [3H]GR-113808 from 5HT4 receptor in guinea pig striatum membrane at 10 nM; assay type: cell membranes
Outline: (§2)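 Guinea pig membranes (15 µg protein/mL) incubated 30 min at 37 °C with 0.6 nM [3H]GR113808 in 50 mM HEPES, pH 7.4, with fixed test concentrations. Nonspecific binding defined with 10 µM serotonin.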

[3] = biological target: 5-hydroxytryptamine receptor 4 (Cavia porcellus, UniProt O70528); test: Displacement of [3H]GR-113808 from 5HT4 receptor in guinea pig striatum membrane; assay type: cell membranes; outline: as §2
[4] = biological target: T1, 5-hydroxytryptamine receptor 1A (Homo sapiens, UniProt P08908); test: Displacement of [3H]8OH-DPAT from human recombinant 5HT1A receptor
T1 sequence (P08908 whole entry): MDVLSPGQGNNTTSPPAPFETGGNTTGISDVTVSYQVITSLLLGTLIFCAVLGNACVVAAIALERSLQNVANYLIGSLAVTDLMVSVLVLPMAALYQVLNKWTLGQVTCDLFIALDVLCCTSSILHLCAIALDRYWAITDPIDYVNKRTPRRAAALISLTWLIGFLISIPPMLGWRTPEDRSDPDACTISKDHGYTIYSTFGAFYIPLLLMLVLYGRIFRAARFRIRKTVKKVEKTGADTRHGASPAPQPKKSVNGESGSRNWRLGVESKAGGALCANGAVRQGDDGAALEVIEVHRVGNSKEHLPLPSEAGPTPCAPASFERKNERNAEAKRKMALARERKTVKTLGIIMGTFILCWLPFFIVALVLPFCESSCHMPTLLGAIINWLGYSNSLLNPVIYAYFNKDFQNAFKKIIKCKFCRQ

[5] = biological target: 5-hydroxytryptamine receptor 2A (Homo sapiens, UniProt P28223); test: Displacement of [3H]ketanserin form human recombinant 5HT2A receptor
[6] = biological target: 5-hydroxytryptamine receptor 2B (Homo sapiens, UniProt P41595); test: Displacement of [3H]mesulergine from human recombinant 5HT2B receptor
[7] = biological target: T2, 5-hydroxytryptamine receptor 2C (Homo sapiens, UniProt P28335); test: Displacement of [3H]mesulergine from human recombinant 5HT2C receptor
T2 sequence (P28335 whole entry): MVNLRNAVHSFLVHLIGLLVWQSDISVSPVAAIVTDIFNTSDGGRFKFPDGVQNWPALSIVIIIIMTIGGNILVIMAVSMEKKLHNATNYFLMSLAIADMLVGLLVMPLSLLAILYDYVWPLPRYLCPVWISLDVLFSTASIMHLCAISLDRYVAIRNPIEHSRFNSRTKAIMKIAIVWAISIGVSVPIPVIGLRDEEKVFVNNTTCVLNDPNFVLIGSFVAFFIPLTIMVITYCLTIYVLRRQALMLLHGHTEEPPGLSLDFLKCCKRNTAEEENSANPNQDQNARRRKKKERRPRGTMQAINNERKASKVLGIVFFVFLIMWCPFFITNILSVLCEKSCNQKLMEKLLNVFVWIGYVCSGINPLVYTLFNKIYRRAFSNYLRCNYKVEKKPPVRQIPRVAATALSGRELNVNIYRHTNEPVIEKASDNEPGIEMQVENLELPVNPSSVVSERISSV

[8] = biological target: T3, 5-hydroxytryptamine receptor 3A (Homo sapiens, UniProt P46098); test: Displacement of [3H]granisetron from human recombinant 5HT3 receptor
T3 sequence (P46098 whole entry): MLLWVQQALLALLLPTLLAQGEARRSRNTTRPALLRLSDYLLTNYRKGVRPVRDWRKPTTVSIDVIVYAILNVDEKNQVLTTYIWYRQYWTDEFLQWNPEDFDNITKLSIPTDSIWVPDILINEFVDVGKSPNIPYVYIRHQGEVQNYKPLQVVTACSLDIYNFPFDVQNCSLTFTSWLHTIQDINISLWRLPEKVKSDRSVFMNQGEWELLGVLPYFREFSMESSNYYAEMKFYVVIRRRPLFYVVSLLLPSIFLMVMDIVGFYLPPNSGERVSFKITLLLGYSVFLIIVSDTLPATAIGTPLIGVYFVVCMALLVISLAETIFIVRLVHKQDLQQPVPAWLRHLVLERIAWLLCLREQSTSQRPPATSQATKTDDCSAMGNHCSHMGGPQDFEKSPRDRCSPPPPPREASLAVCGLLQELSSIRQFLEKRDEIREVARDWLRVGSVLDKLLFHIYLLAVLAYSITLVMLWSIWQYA

[9] = biological target: 5-hydroxytryptamine receptor 6 (Homo sapiens, UniProt P50406); test: Displacement of [3H]LSD form human recombinant 5HT6 receptor
Outline: (§3)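 Membranes from sf9 cells expressing human 5-HT6 (14 µg/mL) or 5-HT7 (38 µg/mL) incubated 90 min at 27 °C with 2 nM [3H]LSD in 50 mM Tris-HCl containing 10 mM MgSO4 and 0.5 mM EDTA. Nonspecific binding defined with clozapine (10 and 250 µM).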

[10] = biological target: 5-hydroxytryptamine receptor 7 (Homo sapiens, UniProt P34969); test: Displacement of [3H]LSD form human recombinant 5HT7 receptor; outline: as §3
[11] = biological target: 5-hydroxytryptamine receptor 4 (Cavia porcellus) (UniProt O70528); test: Displacement of [3H]GR-113808 from 5HT4 receptor in guinea pig striatum membrane at 1 uM; assay type: cell membranes; outline: as §2
Mus musculus [12] = test: Inhibition of scopolamine-induced immediate working memory deficit in NMRI mouse at 1 mg/kg, ip by Y-maze test relative to control; assay type: functional; design: scale not given: the % may be the effect or the level left; settings: route intraperitoneal
Outline: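 Spontaneous alternation in male NMRI mice. Scopolamine 1 mg/kg ip in saline induces the working-memory deficit; groups are saline+saline, saline+scopolamine, drug+saline and drug+scopolamine. Alternation % = actual alternations/(total arm entries − 2) × 100. ANOVA plus Fisher PLSD, p<0.05.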

Mus musculus [13] = test: Antinociceptive activity against acetic acid-induced writhing in NMRI mouse assessed as number of stretches at 0.01 mg/kg, ip by writhing test; assay type: functional; settings: route intraperitoneal
Outline: (§4)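 Groups of 8 male NMRI mice (20–24 g). Compound or reference given ip in saline (10 mL/kg) 15 min before ip 0.6% aqueous acetic acid (10 mL/kg). Stretches (back arching, pelvic rotation, hind-limb extension) counted over 10 min, beginning 10 min after acid. ANOVA + Fisher PLSD versus control.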

Mus musculus [14] = test: Antinociceptive activity against acetic acid-induced writhing in NMRI mouse assessed as number of stretches at 0.1 mg/kg, ip by writhing test; assay type: functional; settings: route intraperitoneal; outline: as §4
Mus musculus [15] = test: Antinociceptive activity against acetic acid-induced writhing in NMRI mouse assessed as number of stretches at 1 mg/kg, ip by writhing test; assay type: functional; settings: route intraperitoneal; outline: as §4
[16] = biological target: T3, 5-hydroxytryptamine receptor 3A; test: Binding affinity at 5HT3 receptor
[17] = biological target: 5-hydroxytryptamine receptor 4 (Homo sapiens, UniProt Q13639); test: Binding affinity at 5HT4 receptor
Mus musculus [18] = test: Antinociceptive activity against acetic acid-induced writhing in NMRI mouse assessed as number of stretches at 5 mg/kg, ip by writhing test; assay type: functional; settings: route intraperitoneal; outline: as §4
[19] = biological target: T3, 5-hydroxytryptamine receptor 3A; test: Displacement of [3H]granisetron form 5HT3 receptor in hybrid […] cells; assay type: cell-based
Outline: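 NG108-15 cell membranes (0.5 mg protein/mL) incubated 60 min at 25 °C with 1 nM [3H]granisetron in 50 mM Tris-HCl, pH 7.4, plus 25 mM NaCl. Percent inhibition measured at 10^-6 and 10^-7 M; for some compounds Ki calculated from 8–10-point inhibition curves (Ki ± SEM).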

Mus musculus [20] = test: Acute toxicity in NMRI mouse assessed as behavioral changes at 25 mg/kg, ip by CNS activity test; assay type: organism-based, Central nervous system; design: dose 25 mg/kg, route intraperitoneal; settings: in vivo; outline: as §1
Mus musculus [21] = test: Analgesic activity in NMRI mouse assessed as reaction time taken to lick fore paw at 8 mg/kg, ip after 15 mins of administration by hot plate test; assay type: functional; settings: route intraperitoneal
Outline: (§5)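 Hot plate at 55 °C, male NMRI mice (20–24 g), groups of 10. Drug given ip in saline (10 mL/kg). Baseline latency to forepaw licking taken twice before dosing, and mice had to respond within 4–12 s. Latency read at 15 and 30 min after injection, with a 30 s cutoff. Data as mean ± SEM, ANOVA plus Fisher PLSD.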

Mus musculus [22] = test: Analgesic activity in NMRI mouse assessed as reaction time taken to lick fore paw at 8 mg/kg, ip after 30 mins of administration by hot plate test; assay type: functional; settings: route intraperitoneal; outline: as §5
Mus musculus [23] = test: Antinociceptive activity against acetic acid-induced writhing in NMRI mouse assessed as number of stretches at 30 mg/kg, ip by writhing test; assay type: functional; settings: route intraperitoneal; outline: as §4

Chain of 5-hydroxytryptamine receptor 4 (Cavia porcellus, UniProt O70528) (O70528 whole entry): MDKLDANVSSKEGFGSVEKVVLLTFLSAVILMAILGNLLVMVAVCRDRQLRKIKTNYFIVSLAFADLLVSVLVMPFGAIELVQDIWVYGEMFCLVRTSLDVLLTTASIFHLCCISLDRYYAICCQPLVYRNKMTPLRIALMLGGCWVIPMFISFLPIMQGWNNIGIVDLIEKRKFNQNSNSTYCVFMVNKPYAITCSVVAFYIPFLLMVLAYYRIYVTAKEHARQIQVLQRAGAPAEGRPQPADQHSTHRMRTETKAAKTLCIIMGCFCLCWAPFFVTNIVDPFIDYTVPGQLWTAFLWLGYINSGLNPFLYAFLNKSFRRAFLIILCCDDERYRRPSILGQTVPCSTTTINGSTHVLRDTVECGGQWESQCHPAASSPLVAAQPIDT
Chain of 5-hydroxytryptamine receptor 4 (Cavia porcellus) (O70528 whole entry): as above
Chain of 5-hydroxytryptamine receptor 6 (P50406 whole entry): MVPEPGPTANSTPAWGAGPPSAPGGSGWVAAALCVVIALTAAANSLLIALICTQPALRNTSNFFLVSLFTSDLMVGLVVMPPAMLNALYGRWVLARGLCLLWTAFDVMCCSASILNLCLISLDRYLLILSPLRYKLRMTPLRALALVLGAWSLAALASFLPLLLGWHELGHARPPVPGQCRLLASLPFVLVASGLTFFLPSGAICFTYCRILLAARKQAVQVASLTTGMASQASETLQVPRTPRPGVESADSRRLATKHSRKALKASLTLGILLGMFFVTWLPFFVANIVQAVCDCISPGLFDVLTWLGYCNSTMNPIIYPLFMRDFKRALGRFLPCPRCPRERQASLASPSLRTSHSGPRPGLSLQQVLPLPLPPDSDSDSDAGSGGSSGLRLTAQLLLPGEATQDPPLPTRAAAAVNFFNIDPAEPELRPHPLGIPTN
Chain of 5-hydroxytryptamine receptor 7 (P34969 whole entry): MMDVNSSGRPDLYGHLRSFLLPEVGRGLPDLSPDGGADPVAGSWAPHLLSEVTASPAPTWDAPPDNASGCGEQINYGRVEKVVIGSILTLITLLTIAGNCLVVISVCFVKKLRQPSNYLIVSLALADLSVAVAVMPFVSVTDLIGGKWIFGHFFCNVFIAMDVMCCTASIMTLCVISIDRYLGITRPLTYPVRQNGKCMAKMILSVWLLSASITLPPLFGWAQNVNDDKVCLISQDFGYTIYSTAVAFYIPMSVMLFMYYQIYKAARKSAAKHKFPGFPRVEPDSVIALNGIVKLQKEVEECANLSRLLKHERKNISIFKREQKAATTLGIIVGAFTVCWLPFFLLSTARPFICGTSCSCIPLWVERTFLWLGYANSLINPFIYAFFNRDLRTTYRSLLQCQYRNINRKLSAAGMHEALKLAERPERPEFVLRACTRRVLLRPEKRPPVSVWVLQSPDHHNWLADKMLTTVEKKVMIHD
Chain of 5-hydroxytryptamine receptor 2B (P41595 whole entry): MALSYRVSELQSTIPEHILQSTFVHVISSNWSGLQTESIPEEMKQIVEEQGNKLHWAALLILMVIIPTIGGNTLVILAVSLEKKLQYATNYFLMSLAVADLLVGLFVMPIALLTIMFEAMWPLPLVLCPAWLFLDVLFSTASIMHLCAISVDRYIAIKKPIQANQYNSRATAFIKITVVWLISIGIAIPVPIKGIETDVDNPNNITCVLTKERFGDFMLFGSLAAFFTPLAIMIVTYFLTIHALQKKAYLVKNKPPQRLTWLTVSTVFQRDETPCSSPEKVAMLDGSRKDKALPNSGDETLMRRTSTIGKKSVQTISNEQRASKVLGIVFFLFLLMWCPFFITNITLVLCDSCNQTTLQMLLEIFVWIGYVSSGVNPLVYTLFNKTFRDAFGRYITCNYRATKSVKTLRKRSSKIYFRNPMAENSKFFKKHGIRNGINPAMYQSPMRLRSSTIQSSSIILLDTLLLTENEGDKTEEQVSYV
Chain of 5-hydroxytryptamine receptor 2A (P28223 whole entry): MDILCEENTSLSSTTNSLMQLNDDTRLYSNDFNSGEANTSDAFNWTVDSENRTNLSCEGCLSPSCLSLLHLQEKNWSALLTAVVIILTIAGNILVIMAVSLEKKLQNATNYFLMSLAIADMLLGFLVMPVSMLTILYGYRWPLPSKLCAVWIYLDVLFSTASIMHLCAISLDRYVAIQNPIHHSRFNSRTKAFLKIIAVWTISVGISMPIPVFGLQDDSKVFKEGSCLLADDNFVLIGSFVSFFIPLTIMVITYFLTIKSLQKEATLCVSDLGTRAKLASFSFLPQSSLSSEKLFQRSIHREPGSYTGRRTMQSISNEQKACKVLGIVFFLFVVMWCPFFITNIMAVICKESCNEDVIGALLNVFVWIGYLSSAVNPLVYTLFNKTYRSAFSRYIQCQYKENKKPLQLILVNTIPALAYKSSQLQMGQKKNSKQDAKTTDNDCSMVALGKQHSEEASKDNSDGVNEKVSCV
Chain of 5-hydroxytryptamine receptor 4 (Homo sapiens, UniProt Q13639) (Q13639 whole entry): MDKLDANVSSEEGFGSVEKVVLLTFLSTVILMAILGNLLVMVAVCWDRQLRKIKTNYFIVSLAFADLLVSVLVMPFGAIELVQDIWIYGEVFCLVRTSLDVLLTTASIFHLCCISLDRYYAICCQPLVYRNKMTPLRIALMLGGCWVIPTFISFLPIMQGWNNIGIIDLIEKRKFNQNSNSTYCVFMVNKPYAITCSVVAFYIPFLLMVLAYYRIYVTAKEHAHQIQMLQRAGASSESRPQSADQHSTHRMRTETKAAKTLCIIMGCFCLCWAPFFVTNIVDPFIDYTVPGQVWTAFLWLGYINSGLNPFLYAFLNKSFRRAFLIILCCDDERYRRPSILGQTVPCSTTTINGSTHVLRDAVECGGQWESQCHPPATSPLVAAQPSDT

In the case of OCCN1CCN(CCCN2c3ccccc3Sc3ccc(Cl)cc32)CC1 [PERPHENAZINE], the Activity (Mus musculus [1]) is reported as “Toxic”.
With CCN1CCC(COc2nc3ccsc3n3cccc23)CC1 the inhibition [2] was 42%, the Ki [3] was 19.1 nM and the IC50 [4] was > 100000 nM. For the same compound, the IC50 [5] was 8130 nM, the IC50 [6] was 9.77 nM and the IC50 [7] was 5620 nM. For the same compound, the IC50 [8] was > 1000 nM, the IC50 [9] was > 10000 nM and the IC50 [10] was > 1000 nM. The inhibition [11] was 84%.
Work on COC(=O)C1=CCCN(C)C1 [ARECOLINE] yielded an Activity (Mus musculus [12]) of 64%.
Compound Cn1cc(C(=O)OCC2CCN(CCNS(C)(=O)=O)CC2)c2ccccc21 has an Activity (Mus musculus [13]) of 21.1, an Activity (Mus musculus [14]) of 14.8 and an Activity (Mus musculus [15]) of 14.3. For the same compound, the Ki [16] was > 10000 nM and the Ki [17] was 0.158 nM.
Compound CN1C(C(=O)Nc2ccccn2)=C(O)c2ccccc2S1(=O)=O [PIROXICAM] has an Activity (Mus musculus [18]) of 2.2.
c1ccc(CN2CCN(c3nc4ccsc4n4cccc34)CC2)cc1 was tested, and the IC50 [3] was > 10000 nM and the IC50 [19] was 1.41 nM.
COC(=O)C(c1ccccc1)C1CCCCN1 (configuration not stated) [METHYLPHENIDATE] was tested, and the Activity (Mus musculus [20]) was “Toxic”.
Work on CCCCN1CCC(COc2nc3ccsc3n3cccc23)CC1 yielded an inhibition [2] of 31%, a Ki [3] of 20.9 nM and an IC50 [4] of 5250 nM. It also gave an IC50 [5] of 166 nM, an IC50 [6] of 52.5 nM and an IC50 [7] of 29500 nM. The IC50 [8] was > 10000 nM, the IC50 [9] was > 10000 nM and the IC50 [10] was > 1000 nM. The inhibition [11] was 100%.
For COc1[nH]c2ccc(F)cc2c1C(=O)OCC1CCN(CCNS(C)(=O)=O)CC1, the Activity (Mus musculus [13]) was 19.1, the Activity (Mus musculus [14]) was 13.2 and the Activity (Mus musculus [15]) was 12.9.
With CN1CC[C@]23c4c5ccc(O)c4O[C@H]2[C@@H](O)C=C[C@H]3[C@H]1C5 [MORPHINE] the Time (Mus musculus [21]) was 30 s and the Time (Mus musculus [22]) was 26 s.
Compound CC(=O)Oc1ccccc1C(=O)O [ASPIRIN] has an Activity (Mus musculus [23]) of 8.3.
